Data: ChEMBL document CHEMBL1123476, “Synthesis of congeners and prodrugs of the benzene maleimide photoadduct mitindomide as potential antitumor agents. 2” (J Med Chem, 1986)
Where “and” joins values, the source holds several entries; their conditions need not be identical. Identical values can stand only once.

How the values were obtained:
P388 [1] = assay: Compound was tested for antitumor activity in P-388 lymphocytic leukemia system at 25 mg/kg dose levels per injection; type: functional, Mus musculus
How it was run: (§1)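 P-388 leukemia in vivo, dosed Q01D×09 (one injection daily for 9 days, mg/kg per injection). Activity is %T/C, the median lifetime of treated animals divided by that of controls, ×100. Live animals on day 4 were counted against the total (survivors day 4). Repeat tests were done independently at different times.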

P388 [2] = assay: Antitumor activity in P-388 lymphocytic leukemia system and the difference in body weight was calculated at 50 mg/kg dose levels per injection.; type: functional, Mus musculus
P388 [3] = assay: Compound was tested for antitumor activity in P-388 lymphocytic leukemia system 25 mg/kg dose levels per injection; type: functional, Mus musculus; how it was run: as §1
[4] = Solubility was determined; INS= less than 0.1; type: physicochemical
P388 [5] = assay: Compound was tested for antitumor activity in P-388 lymphocytic leukemia system at 400 mg/kg dose levels per injection; 5/5; type: functional, Mus musculus
How it was run: (§2)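 P-388 leukemia in animals, Q01D×09 schedule: dose given daily for 9 days, in mg/kg per injection. Read-outs are survivors on day 4 (live/total animals), body-weight difference test minus control (g), and % T/C (median lifetime of treated ÷ median lifetime of controls × 100). Some compounds were tested in independent runs at different times.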

P388 [6] = assay: Antitumor activity in P-388 lymphocytic leukemia system at 25 mg/kg dose levels per injection.; type: functional, Mus musculus; how it was run: as §2
P388 [7] = assay: (§3) Antitumor activity in P-388 lymphocytic leukemia system at 50 mg/kg dose levels per injection.; type: functional, Mus musculus; how it was run: as §2
P388 [8] = assay: (§4) Antitumor activity in P-388 lymphocytic leukemia system at 100 mg/kg dose levels per injection.; type: functional, Mus musculus; how it was run: as §1
P388 [9] = assay: Compound was tested for antitumor activity in P-388 lymphocytic leukemia system at 200 mg/kg dose levels per injection; 5/5; type: functional, Mus musculus; how it was run: as §2
P388 [10] = assay: Compound was tested for antitumor activity in P-388 lymphocytic leukemia system and the difference in body weight was calculated at 400 mg/kg dose levels per injection; type: functional, Mus musculus
P388 [11] = assay: as §3; type: functional, Mus musculus; how it was run: as §1; remark: listed apart in the source
P388 [12] = assay: (§5) Antitumor activity in P-388 lymphocytic leukemia system at 200 mg/kg dose levels per injection.; type: functional, Mus musculus; how it was run: as §2
P388 [13] = assay: Compound was tested for antitumor activity in P-388 lymphocytic leukemia system at 100 mg/kg dose levels per injection; 5/5; type: functional, Mus musculus; how it was run: as §2
P388 [14] = assay: Compound was tested for antitumor activity in P-388 lymphocytic leukemia system at 50 mg/kg dose levels per injection; 5/5; type: functional, Mus musculus; how it was run: as §2
P388 [15] = assay: as §5; type: functional, Mus musculus; conditions: 200 mg/kg; how it was run: as §1
P388 [16] = assay: as §4; type: functional, Mus musculus; how it was run: as §2; remark: listed apart in the source
P388 [17] = assay: Compound was tested for antitumor activity in P-388 lymphocytic leukemia system. at 400 mg/kg dose levels per injection; type: functional, Mus musculus; how it was run: as §1
P388 [18] = assay: Antitumor activity in P-388 lymphocytic leukemia system at 25 mg/kg dose levels per injection; type: functional, Mus musculus; how it was run: as §1
P388 [19] = assay: Compound was tested for antitumor activity in P-388 lymphocytic leukemia system at 200 mg/kg dose levels per injection; 4/6; type: functional, Mus musculus; how it was run: as §2
P388 [20] = assay: Antitumor activity in P-388 lymphocytic leukemia system and the difference in body weight was calculated at 200 mg/kg dose levels per injection.; type: functional, Mus musculus
P388 [21] = assay: Compound was tested for antitumor activity in P-388 lymphocytic leukemia system at 200 mg/kg dose levels per injection; 3/6; type: functional, Mus musculus; how it was run: as §2
P388 [22] = assay: Compound was tested for antitumor activity in P-388 lymphocytic leukemia system at 200 mg/kg dose levels per injection.; type: functional, organism-based; parameters: dose 200 mg/kg; conditions: Mus musculus; how it was run: as §1
P388 [23] = assay: Antitumor activity in P-388 lymphocytic leukemia system and the difference in body weight was calculated at 25 mg/kg dose levels per injection.; type: functional, Mus musculus
P388 [24] = assay: Compound was tested for antitumor activity in P-388 lymphocytic leukemia system at 50 mg/kg dose levels per injection; 6/6; type: functional, Mus musculus; how it was run: as §2
P388 [25] = assay: Antitumor activity in P-388 lymphocytic leukemia system and the difference in body weight calculated at 100 mg/kg dose levels per injection.; type: functional, Mus musculus
P388 [26] = assay: Compound was tested for antitumor activity in P-388 lymphocytic leukemia system at 400 mg/kg dose levels per injection; 6/6; type: functional, Mus musculus; how it was run: as §2
P388 [27] = assay: Compound was tested for antitumor activity in P-388 lymphocytic leukemia system. The difference in body weight was calculated at 25 mg/kg dose levels per injection; type: functional, Mus musculus
P388 [28] = assay: Compound was tested for antitumor activity in P-388 lymphocytic leukemia system. at 400 mg/kg dose levels per injection; Toxic; type: functional, organism-based; parameters: dose 400 mg/kg; conditions: Mus musculus; how it was run: as §1
P388 [29] = assay: Compound was tested for antitumor activity in P-388 lymphocytic leukemia system and the difference in body weight was calculated at 30 mg/kg dose levels per injection; type: functional, Mus musculus
P388 [30] = assay: Compound was tested for antitumor activity in P-388 lymphocytic leukemia system and the difference in body weight was calculated at 60 mg/kg dose levels per injection; type: functional, Mus musculus
P388 [31] = assay: Compound was tested for antitumor activity in P-388 lymphocytic leukemia system at 60 mg/kg dose levels per injection; 6/6; type: functional, Mus musculus; how it was run: as §2
P388 [32] = assay: Compound was tested for antitumor activity in P-388 lymphocytic leukemia system at 30 mg/kg dose levels per injection; type: functional, Mus musculus; how it was run: as §1
P388 [33] = assay: Compound was tested for antitumor activity in P-388 lymphocytic leukemia system and the difference in body weight was calculated at 166.7 mg/kg dose levels per injection; type: functional, Mus musculus
P388 [34] = assay: Compound was tested for antitumor activity in P-388 lymphocytic leukemia system at 166.7 mg/kg dose levels per injection; 3/6; type: functional, Mus musculus; how it was run: as §2
P388 [35] = assay: Compound was tested for antitumor activity in P-388 lymphocytic leukemia system at 30 mg/kg dose levels per injection; 6/6; type: functional, Mus musculus; how it was run: as §2
[36] = Solubility was determined; type: physicochemical
P388 [37] = assay: Compound was tested for antitumor activity in P-388 lymphocytic leukemia system at 50 mg/kg dose levels per injection; 5/6; type: functional, Mus musculus; how it was run: as §2
P388 [38] = assay: Compound was tested for antitumor activity in P-388 lymphocytic leukemia system at 60 mg/kg dose levels per injection; type: functional, Mus musculus; how it was run: as §1
P388 [39] = assay: Compound was tested for antitumor activity in P-388 lymphocytic leukemia system at 200 mg/kg dose levels per injection; 5/6; type: functional, Mus musculus; how it was run: as §2
P388 [40] = assay: Compound was tested for antitumor activity in P-388 lymphocytic leukemia system at 100 mg/kg dose levels per injection; 5/6; type: functional, Mus musculus; how it was run: as §2
P388 [41] = assay: Compound was tested for antitumor activity in P-388 lymphocytic leukemia system at 100 mg/kg dose levels per injection; Toxic; type: functional, organism-based; parameters: dose 100 mg/kg; conditions: Mus musculus; how it was run: as §1
P388 [42] = assay: Compound was tested for antitumor activity in P-388 lymphocytic leukemia system at 200 mg/kg dose levels per injection; 2/6; type: functional, Mus musculus; how it was run: as §2
P388 [43] = assay: Compound was tested for antitumor activity in P-388 lymphocytic leukemia system at 50 mg/kg dose levels per injection;6/6; type: functional, Mus musculus; how it was run: as §2
P388 [44] = assay: Compound was tested for antitumor activity in P-388 lymphocytic leukemia system. at 200 mg/kg dose levels per injection; Toxic; type: functional, organism-based; parameters: dose 200 mg/kg; conditions: Mus musculus; how it was run: as §1

Row | SMILES | T/C (P388 [1]) | Weight difference (P388 [2]; 50 mg/kg) | Solubility [4] | Survivors at day 4 (P388 [6]) | Survivors at day 4 (P388 [7]) | T/C (P388 [8]; 100 mg/kg) | Weight difference (P388 [10]) | T/C (P388 [11]; 50 mg/kg) | Survivors at day 4 (P388 [12]) | T/C (P388 [15]) | Survivors at day 4 (P388 [16]) | T/C (P388 [18]; 25 mg/kg) | Survivors at day 4 (P388 [19]) | Weight difference (P388 [20]; 200 mg/kg) | T/C (P388 [22]) | Weight difference (P388 [25]; 100 mg/kg) | Weight difference (P388 [2]) | Weight difference (P388 [20]) | T/C (P388 [11]) | Solubility [36] | further results
1 | CC(=O)OCN1C(=O)C2C3C=CC(C2C1=O)C1C2C(=O)N(COC(C)=O)C(=O)C2C31 (centres undefined) | 117% | -0.4 g and -0.7 g | Insoluble | 6 | 6 | 118% and 155% | -2.2 g | 140% and 115% | 6 | 180% and 133% | 6 |  |  |  |  |  |  |  |  |  | Weight difference (P388 [3]): -0.1 g; Survivors at day 4 (P388 [5]): 5; Survivors at day 4 (P388 [9]): 5; Survivors at day 4 (P388 [13]): 5; Survivors at day 4 (P388 [14]): 5; T/C (P388 [17]): 208%
2 | O=C1C2C3C=CC(C2C(=O)N1CN1CCOCC1)C1C2C(=O)N(CN4CCOCC4)C(=O)C2C31 (centres undefined) |  | -1.7 g and -1.5 g | Insoluble | 6 | 6 | 120% and 174% |  | 148% and 141% |  |  | 6 | 120% and 125% | 4 | -6.2 g and -5.9 g | Toxic | -4.8 g and -3.9 g |  |  |  |  | Survivors at day 4 (P388 [21]): 3; Weight difference (P388 [23]; 25 mg/kg): -1 g and -0.9 g; Survivors at day 4 (P388 [24]): 6
3 | O=C1C2C3C=CC(C2C(=O)N1CN1CCSCC1)C1C2C(=O)N(CN4CCSCC4)C(=O)C2C31 (centres undefined) | 99% | -1.4 g and -2.1 g | Insoluble | 6 | 6 | 148% and 165% | -5.7 g | 166% and 121% | 6 | 166% and 194% | 6 |  |  | -5.1 g and -5.2 g |  | -2.9 g and -2.1 g |  |  |  |  | Survivors at day 4 (P388 [26]): 6; Weight difference (P388 [27]): -1.3 g; T/C (P388 [28]): Toxic
4 | CN1CCN(CN2C(=O)C3C4C=CC(C3C2=O)C2C3C(=O)N(CN5CCN(C)CC5)C(=O)C3C42)CC1 (centres undefined) | 99% |  |  | 6 |  | 200% and 211% |  |  |  |  | 6 |  |  |  |  | -3.7 g and -4.9 g | -1.3 g | -9 g | 106% | 1.5% | Weight difference (P388 [29]): -0.2 g; Weight difference (P388 [30]): -3.1 g; Survivors at day 4 (P388 [31]): 6; T/C (P388 [32]): 116%; Weight difference (P388 [33]): -5.1 g; Survivors at day 4 (P388 [34]): 3; Survivors at day 4 (P388 [35]): 6; Weight difference (P388 [23]): -0.6 g; Survivors at day 4 (P388 [37]): 5; T/C (P388 [38]): 165%; Survivors at day 4 (P388 [39]): 5
5 | O=C(O)CCC(=O)OCN1C(=O)C2C3C=CC(C2C1=O)C1C2C(=O)N(COC(=O)CCC(=O)O)C(=O)C2C31 (centres undefined) |  |  |  | 6 | 6 |  |  | 115% and 116% |  |  | 6 | 103% and 107% | 4 | -6.7 g and -6.9 g | Toxic | -4.4 g and -3.1 g |  |  |  |  | T/C (P388 [8]): 165%; Survivors at day 4 (P388 [40]): 5; T/C (P388 [41]): Toxic; Survivors at day 4 (P388 [42]): 2
6 | O=C1C2C3CCC(C2C(=O)N1CO)C1C2C(=O)N(CO)C(=O)C2C31 (centres undefined) |  |  |  | 6 |  |  |  |  |  |  | 6 |  |  |  |  |  | -1.8 g | -4.7 g | 145% | 1% | T/C (P388 [18]): 102%; Survivors at day 4 (P388 [43]): 6; T/C (P388 [8]): 205%; T/C (P388 [44]): Toxic; Weight difference (P388 [23]): 0.1 g; Survivors at day 4 (P388 [39]): 5; Weight difference (P388 [25]): -3.3 g
